Screening data from PubChem.
Sampled rows, rich in hits. Any-hit rate of the full collection: about 0.72%.
mIAP act: activators of mouse IAP, primary screen, biochemical, luminescence, uHTS; intestinal alkaline phosphatase [Mus musculus]; muIAP, CDP-Star luminescence, 30 min; active compounds read high; 1 = vehicle-only enzyme signal, 0 = enzyme-free wells; activation factor at 10 µM; 330,000 compounds, 0.24% hits; AID 2805, 2010;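 active = activation factor of at least 2 at 20 µM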
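Assay system: mouse IAP enzyme; Reagent: CDP-Star chemiluminescent phosphatase substrate; Compound: DMSO-dissolved test compounds; Incubation: 30 min, room temperature; Technique: luminescence from enzymatic CDP-Star hydrolysis; Controls: DMSO-only wells and no-enzyme negative control.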
hIAP act: human IAP activators, primary screen, biochemical, luminescence, uHTS; Intestinal-type alkaline phosphatase (Homo sapiens), P09923; purified human IAP, CDP-Star luminescence, 30 min; active compounds read high; 1 = vehicle-only enzyme, 0 = enzyme-free background; activation factor at 10 µM; 330,000 compounds, 0.16% hits;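 active = activation factor of the enzyme at least 2-fold when tested at 20 µM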
Target sequence (P09923 whole entry, looked up): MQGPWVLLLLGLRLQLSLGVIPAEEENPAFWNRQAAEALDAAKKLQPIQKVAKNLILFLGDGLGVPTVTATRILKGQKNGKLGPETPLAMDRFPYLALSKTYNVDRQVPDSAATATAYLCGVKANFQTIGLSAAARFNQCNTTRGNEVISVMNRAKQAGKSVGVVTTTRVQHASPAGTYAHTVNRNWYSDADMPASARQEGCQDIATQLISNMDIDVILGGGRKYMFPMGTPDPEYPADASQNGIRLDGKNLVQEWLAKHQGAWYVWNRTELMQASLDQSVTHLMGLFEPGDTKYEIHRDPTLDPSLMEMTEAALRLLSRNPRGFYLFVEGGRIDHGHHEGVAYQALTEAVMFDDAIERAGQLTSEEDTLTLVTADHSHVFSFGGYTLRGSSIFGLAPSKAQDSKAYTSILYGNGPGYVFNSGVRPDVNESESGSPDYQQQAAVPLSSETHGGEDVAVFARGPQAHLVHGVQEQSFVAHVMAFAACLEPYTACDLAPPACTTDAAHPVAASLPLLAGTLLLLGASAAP
bIAP act: bovine intestinal alkaline phosphatase activators, primary screen, biochemical, bovine IAP, CDP-star luminescence | alkaline phosphatase, intestinal [Bos taurus] | purified bovine IAP, 30 min; active compounds read high; fold of DMSO-control signal, blank-subtracted | activation factor at 20 µM | 200,000 compounds, 0.17% hits | AID 1016, 2008;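 active = activation factor of 2 or more at 20 µM, a signal rise over negative controls twice the positive control's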
bIAP inh: bovine intestinal alkaline phosphatase inhibitors, primary screen, selectivity assay for TNAP inhibitor project, biochemical, bovine IAP, CDP-star luminescence | purified bovine IAP, 30 min | 190,000 tested, under 10 active | inhibition, % at 20 µM | AID 1019, 2008 | alkaline phosphatase, intestinal [Bos taurus];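 active = over 50% inhibition of intestinal alkaline phosphatase at 20 µM in the single-dose screen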
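Assay system – bovine IAP enzyme · Quantity – bovine IAP at 1/65,000,000 final dilution · Detection – CDP-star luminescence signal · Times – 30 min reaction at room temperature · Also added – CDP-star substrate at 30 µM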
hIAP block: human IAP inhibitors, primary screen, biochemical, luminescence, uHTS; Intestinal-type alkaline phosphatase (Homo sapiens), P09923; purified IAP, CDP-Star luminescence, 30 min; inhibition, % at 10 µM; 330,000 compounds, 0.12% hits;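 active = inhibition reaching a set limit with compound at 10 µM in the primary screen, cut at about 35% in these data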;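 also: plate controls were DMSO wells with enzyme for no effect and no-enzyme buffer wells for full effect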
mIAP inh: inhibitors of mouse IAP, primary screen, biochemical, luminescence, uHTS; intestinal alkaline phosphatase [Mus musculus]; inhibition, % at 10 µM; 330,000 compounds, 0.2% hits; AID 2806, 2010; purified mouse IAP, CDP-Star luminescence, 30 min;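 active = inhibition of at least 40% at 10 µM in the primary screen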;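 also: plate controls were DMSO with enzyme for no effect and no enzyme wells for full effect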
hIAP act confirm: human IAP activators, confirmation, biochemical, luminescence, single concentration, uHTS hits. purified IAP, CDP-Star luminescence, 30 min; active compounds read low. activation (%Activity, negative = activation), % at 8.3 µM. 880 compounds, 10% hits. shares compounds with hIAP act;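 active = at least twofold enzyme activation in any of six single-dose repeats, which the averaged readout prints as negative percent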
mIAP inh confirm: inhibitors of mouse IAP, confirmation, biochemical, luminescence, single concentration | 11,000 compounds, 4.7% hits | inhibition, % at 10 µM | purified mouse IAP, CDP-Star luminescence, 30 min | AID 434971, 2010 | shares compounds with mIAP inh;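 active = inhibition of at least 40% at 10 µM in either of the two replicates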;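 also: plate controls were DMSO wells with enzyme for no effect and buffer wells lacking enzyme for full effect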
An asterisk follows results filed as active; i = inactive; nt = no result given.

SMILES	mIAP act	hIAP act	bIAP act	bIAP inh	hIAP block	mIAP inh	mIAP inh confirm	others
O=C1NC(=O)N(Cc2ccco2)C(=O)/C1=C/c1ccc(-c2cccc([N+](=O)[O-])c2)o1	0.39	0.86	0.9	15	14	61*	68*
O=C1NC(=O)N(c2ccc3c(c2)OCO3)C(=O)/C1=C/c1ccc(N2CCCC2)o1	0.45	0.71	1	4	29	56*	nt
COC(=O)C1=C(c2ccc(F)cc2OCc2ccccc2)C[C@@H]2CC[C@H]1N2C(=O)NCCCc1ccccc1	1.6	0.91	nt	nt	9	-63	nt
O=C(O)Cn1cc(/C=C2\C(=O)NC(=O)N(Cc3ccco3)C2=O)c2ccccc21	0.43	0.99	1.1	-8	1	57*	58*
O=C1NC(=O)N(c2ccccc2F)C(=O)/C1=C/c1ccc(Sc2nc3ccccc3[nH]2)o1	nt	nt	0.9	13	nt	nt	nt
O=C1NC(=O)N(Cc2ccccc2)C(=O)/C1=C\c1ccco1	0.93	0.91	1.1	-14	9	7	nt
O=C1NC(=O)N(Cc2ccccc2)C(=O)/C1=C\C=C\c1ccco1	0.63	1.1	1	5	-9	37	nt
CCOC(=O)N(C)c1ccc(C(O)(C(=O)OC)C(F)(F)F)cc1 (centres undefined)	1.1	1.1	2.1*	-106	-9	-5	nt
Nc1ncc([N+](=O)[O-])s1	0.57	1.2	nt	nt	-17	43*	nt
CCOC(=O)c1c(-n2c(C)cc(C=C3C(=O)NC(=S)NC3=O)c2C)sc2c1CCCC2	0.49	1	0.5	nt	-2	51*	nt
C1CC2OC2CC1C1CO1 (centres undefined)	1.1	1.1	nt	nt	-5	-11	nt
CCN1C(=O)/C(=C\c2ccc([N+](=O)[O-])s2)C(=O)NC1=S	nt	nt	0.5	46	nt	nt	nt
CCCC[C@@H](C)C[C@@H](C)C(=O)N(C)[C@@H](CC(C)C)C(=O)N[C@H](C(=O)N(C)[C@H](C(=O)N1C[C@@H](O)C[C@H]1C(=O)N1C(=O)C=C[C@@H]1C)C(C)C)C(C)OC(C)=O (some centres undefined)	0.93	1.1	nt	nt	-7	7	nt
Cc1ccc(C(O)(C(=O)NNC(=O)CN2CCN(C)CC2)c2ccc(C)cc2)cc1	1.1	1	0.9	10	-2	-13	nt
COC(=O)C1=C(c2ccc(F)cc2F)C[C@@H]2CC[C@H]1N2C(=O)NC1Cc2ccccc2C1	0.98	1	nt	nt	-4	2	nt
O=C1NC(=O)N(c2ccc3c(c2)OCO3)C(=O)/C1=C/c1cccs1	0.28	0.94	1	3	6	72*	76*
CC(=O)O[C@H]1CC[C@@]2(C)C(=CC(=O)C3C2CC[C@@]2(C)C3C[C@H](OC(C)=O)[C@@H]2OC(C)=O)C1 (some centres undefined)	0.94	1.1	nt	nt	-12	6	nt
Cc1ccc(N2C(=O)/C(=C/c3ccc(CN(CCC#N)S(C)(=O)=O)o3)C(=O)NC2=S)cc1	0.53	0.94	1	-1	6	47*	44*
CCCCOc1ccc(CN2CCN(CCO)CC2)cc1	0.97	0.63	1	1	37*	3	nt	hIAP act confirm=-22
Clc1ccc(C(c2ccc(Cl)cc2)n2cc[n+](CC(OCc3ccc(Cl)cc3Cl)c3ccc(Cl)cc3Cl)c2)cc1 (centres undefined)	17*	1.3	nt	nt	-28	i	i
COc1cc(/C=C/[N+](=O)[O-])ccc1O	0.54	0.76	0.9	11	24	46*	nt
Cc1cccc(OCCn2cccc2/C=C2/C(=O)NC(=O)N(Cc3ccco3)C2=O)c1	0.6	0.9	nt	nt	10	40*	57*
O=C1COc2ccc(C(=O)COC(=O)Cc3ccccc3)cc2N1	1	0.96	nt	nt	4	-2	nt
CN1C(=O)NC(=O)/C(=C/c2ccc([N+](=O)[O-])s2)C1=O	0.54	1	nt	nt	0	46*	45*
O=[N+]([O-])c1cc(S(=O)(=O)c2ccc(O)c([N+](=O)[O-])c2)ccc1O	0.37	1	0.7	29	0	63*	53*
SMILES	mIAP act	hIAP act	bIAP act	bIAP inh	hIAP block	mIAP inh	mIAP inh confirm	others
NC(N)=Nc1ccc2[nH]c3c(c2c1)C[C@@]1(O)[C@H]2Cc4ccc(O)c5c4[C@@]1(CCN2CC1CC1)C3O5 (some centres undefined)	0.99	0.94	nt	nt	6	1	nt
CC1(O)CCN2C(=O)CCc3cccc1c32 (centres undefined)	0.96	1	nt	nt	-2	4	nt
CN1C(=O)C(=Cc2ccc(N3CCCCCC3)o2)C(=O)N(C)C1=S	0.57	0.99	0.7	27	1	43*	nt
CN1CC(C(=O)c2ccc(Cl)cc2)C(c2ccccc2F)C1 (centres undefined)	0.58	1.1	1	0	-7	42*	nt
CC(C)(C)c1cc(C=C(C#N)C#N)cc(C(C)(C)C)c1O	0.76	0.8	nt	nt	20	24	nt
C=CCN1C(=O)/C(=C/c2ccc(Br)s2)C(=O)NC1=S	0.57	1.1	nt	nt	-11	43*	53*
C=C1C(O)[C@@H]2O[C@]3(CC[C@H](/C=C/C(C)[C@@H]4CC(C)=CC5(O[C@H](C[C@@](C)(O)C(=O)O)CCC5O)O4)O3)CC[C@H]2O[C@@H]1C(O)CC(C)[C@H]1OC2(CCCCO2)CCC1C (some centres undefined)	1.1	1	nt	nt	-1	-9	nt
CC(C)NP(=O)(NC(C)C)OP(=O)(NC(C)C)NC(C)C	1	1.2	nt	nt	-23	-3	nt
COC(=O)C1=C(c2ccccc2OCc2ccccc2)C[C@@H]2CC[C@H]1N2C(=O)NCc1cccc(C(F)(F)F)c1	1.4	0.87	nt	nt	13	-36	nt
